# Sampled rows, rich in hits. Any-hit rate of the full collection: about 2.3%.
# NS3 helicase inh = inhibitors of Hepatitis C virus NS3 helicase | AID 1800 | inhibition, % at 10.9 µM | 0.56% of 290,000 active | NS3 helicase DNA unwinding, Cy5 molecular beacon fluorescence;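 active = inhibition above the mean of all tested compounds plus 3 SD, set per campaign, cut at about 35% in these data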
#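 Assay system: hepatitis C virus NS3 helicase domain fragment enzyme. Also added: annealed dual-labelled DNA beacon duplex, ATP-started. Timing: 1 h reaction at 25 °C, ATP-initiated. Technique: Cy5 fluorescence at 0 and 60 min, beacon hairpin quenching. Evaluation: % inhibition of unwinding. Replication: one well per compound.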
# EBNA-1 inhibitor = blocks EBNA-1 binding to DNA; inhibition, % at 14.8 µM; EBNA-1 DNA binding, fluorescence polarization; 0.34% of 300,000 active; in the data active = inhibition above about 28%
# GPR7 antagonist = blocks human GPR7 receptor signaling | AID 1861 | 1.1% of 290,000 active | inhibition, % at 4.4 µM | GPR7-expressing cells, fluorescence antagonist assay; in the data active = inhibition above about 16%, passing the limit was not always enough;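 note: cells stimulated with the agonist NPW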
# Target sequence (P48145 whole entry, looked up): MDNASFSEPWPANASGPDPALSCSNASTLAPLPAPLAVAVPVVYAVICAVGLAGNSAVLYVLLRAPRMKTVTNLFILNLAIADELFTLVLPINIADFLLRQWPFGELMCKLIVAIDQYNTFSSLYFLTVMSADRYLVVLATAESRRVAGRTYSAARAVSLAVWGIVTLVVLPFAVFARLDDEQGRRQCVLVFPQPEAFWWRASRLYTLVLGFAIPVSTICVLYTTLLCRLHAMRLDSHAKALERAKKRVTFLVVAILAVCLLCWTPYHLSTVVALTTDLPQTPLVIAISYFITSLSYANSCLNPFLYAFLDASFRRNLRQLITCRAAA
# EBV gp42 inh = blocks Epstein-Barr virus glycoprotein 42 binding | Fluorescence polarization binding assay, mP read-out | 0.42% of 220,000 active | Q1HVG2 | inhibition, % (tested at 21.74 µM); in the data active = inhibition above about 50%
# Target sequence (Q1HVG2 whole entry, looked up): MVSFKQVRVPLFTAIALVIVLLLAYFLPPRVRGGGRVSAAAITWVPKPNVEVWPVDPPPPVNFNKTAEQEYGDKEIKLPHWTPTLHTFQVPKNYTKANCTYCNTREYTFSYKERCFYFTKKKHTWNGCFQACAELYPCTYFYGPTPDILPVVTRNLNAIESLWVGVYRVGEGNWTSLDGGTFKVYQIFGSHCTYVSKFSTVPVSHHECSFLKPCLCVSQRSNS
# HCV core dimer = HCV core protein dimerization inhibition; TR-FRET GST/Flag-core106 dimerization, 1536-well; inhibition, % at 5 µM; 0.33% of 300,000 active; AID 1899;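 active = inhibition above the mean of all tested compounds plus 3 SD, set per screening campaign, cut at about 45% in these data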
#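 Test system: GST/Flag-tagged HCV core106 proteins; Medium: KF-containing HEPES buffer, pH 7.45, DTT, CHAPS, BSA; Times: compound-protein-antibody incubation 4 h at 22.5 °C; Detection: TR-FRET 671 and 617 nm emission; Benchmarks: wells lacking GST-core106 and wells with excess unlabelled core106.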
# ZTA DNA inh = counter-screen for EBNA-1 inhibitors: inhibitors of Epstein-Barr virus ZTA; ZTA-DNA binding, fluorescence polarization; inhibition, % at 11 µM; 0.15% of 320,000 active; in the data active = inhibition above about 33%
# A number is an active result; n = inactive; x = not tested or not shown.
SMILES,NS3 helicase inh,EBNA-1 inhibitor,GPR7 antagonist,EBV gp42 inh,HCV core dimer,ZTA DNA inh
CC(NC(=O)C12CC3CC(CC(O)(C3)C1)C2)c1ccccc1 (centres undefined),n,n,n,x,n,n
CCN(CC(=O)Nc1cccc(OC)c1)C(=O)c1cccc(S(=O)(=O)N2CCc3ccccc32)c1,x,x,x,x,x,n
COc1cccc(S(=O)(=O)Nc2ccc(C(=O)Nc3ccncc3)cc2)c1,n,n,n,n,n,n
CCOC(=O)CC(NC(=O)Cn1nnc(-c2ccccc2Cl)n1)c1ccc(OC)cc1 (centres undefined),n,n,19.6,n,n,n
O=C(CSc1nc2ccc(NC(=O)CSc3nnnn3Cc3ccccc3)cc2s1)Nc1ccccc1,n,n,n,n,n,n
CCn1c(N2CCN(S(=O)(=O)c3ccc(OC)cc3)CC2)nc2ccccc21,n,n,n,x,n,n
CCN(CC)S(=O)(=O)c1ccc(C(=O)OCCN2C(=O)c3cccc4c(N5CCOCC5)ccc(c34)C2=O)cc1,n,n,n,133,n,n
O=C(CSc1ccccn1)Nc1ccc2c(c1)C(=O)c1ccccc1C2=O,n,n,n,52,n,n
Cc1ccc(-n2c(-c3ccc(Br)cc3)c[n+]3c2CCc2ccc4cccnc4c2-3)cc1,n,n,65,n,n,n
COc1ccc(-c2c[n+](CC(=O)OC3CC(C)CCC3C(C)C)c3n2CCC3)cc1 (centres undefined),n,n,41.6,n,n,n
O=C(NCc1ccco1)C(c1ccco1)N(C(=O)Cn1nnc2ccccc21)c1ccc2c(c1)CCC2 (centres undefined),n,n,n,x,50,n
O=C(CCNC(=O)Cn1ccc2ccccc2c1=O)NCc1ccccn1,n,n,n,n,n,n
O=S(=O)(NC1CCN(S(=O)(=O)c2ccc3c(c2)OCCO3)C1)c1c(F)cccc1F (centres undefined),x,x,x,x,x,n
Cc1cc(C)c(S(=O)(=O)c2ccccc2)c(N2CCOCC2)n1,n,n,n,n,n,n
COc1ccc(-c2c(C#N)c(N)nc3sc(C(=O)c4ccccc4)c(N)c23)cc1,n,n,n,81.2,n,n
CN(C(=O)COC(=O)/C=C/c1ccccc1[N+](=O)[O-])c1ccccc1,n,n,n,n,n,n
Cc1ccc2[nH]c(=O)c(-c3noc(CC(C)C)n3)cc2c1,n,n,n,n,n,n
S=C1NC2=C(CCCC2=C2SCCCS2)C(c2ccccc2)N1 (centres undefined),n,n,n,n,48.4,n
Cc1ccc(S(=O)(=O)C(C#N)c2nc3ccccc3nc2N2CCCC2)cc1 (centres undefined),n,n,n,90.5,n,n
O=C(NCC(=O)N(Cc1cccs1)C(C(=O)NC1CCCCC1)c1ccco1)c1ccco1 (centres undefined),n,n,n,n,n,n
Nc1nnc(-c2ccco2)s1,n,n,n,n,n,n
O=C(CN1c2cccc3cccc(c23)S1(=O)=O)Nc1ccc(S(=O)(=O)N2CCOCC2)cc1,n,n,n,n,56,n
CN(C)c1ccc(/C=C2\SC(=O)N(CC(O)Cn3c4ccccc4c4ccccc43)C2=O)cc1 (centres undefined),n,n,n,114.8,n,n
O=C1CCNc2c(Cl)cc(Cl)cc21,n,n,n,71.3,n,n
C=CCNC(=O)c1cc(C(=O)C(C)c2ncc(C(F)(F)F)cc2Cl)c[nH]1 (centres undefined),n,n,n,n,n,n
SMILES,NS3 helicase inh,EBNA-1 inhibitor,GPR7 antagonist,EBV gp42 inh,HCV core dimer,ZTA DNA inh
O=C(Nc1nc(-c2ccco2)c(-c2ccco2)s1)c1c(F)cccc1Cl,x,x,x,x,x,n
O=C(Nc1ccc(S(=O)(=O)Nc2ccccc2)cc1)c1ccc(CN2CCOCC2)cc1,n,n,50.5,n,n,n
Cc1nnc(NC(=O)CSc2cn(CCNC(=O)c3ccccc3)c3ccccc23)s1,n,n,n,54,n,n
Cc1cc(C)n2c(Nc3ccc4c(c3)OCCO4)c(-c3ccco3)nc2n1,60,x,n,n,x,x
O=C1/C(=C/c2ccc(C(=O)O)cc2)CCC/C1=C\c1ccc(C(=O)O)cc1,n,n,n,n,n,60.8
Cc1nc(Cl)c(C(=O)NCc2ccccc2)c(C)c1Cl,n,n,n,n,n,n
CCOC(=O)[C@H]1[C@H]2COc3ccc(OC)cc3[C@@H]2N2C(=O)[C@H](C)NC(=O)[C@@]12C,x,x,x,x,x,n
O=C(NCC1CCCO1)c1ccc(COCC(F)(F)C(F)F)cc1 (centres undefined),n,n,16.5,n,n,n
CC1=C/C(=C\c2ccc(Br)o2)C(=O)O1,n,n,n,51.0,n,n
Fc1ccc(-c2ccnc3nc(N4CCN(c5ccccc5)CC4)nn23)cc1,n,n,n,n,n,n
CCOC(=O)Cn1c(=O)oc2cc(S(=O)(=O)NC3CCCCC3)ccc21,n,n,n,x,n,n
Cc1ccc(S(=O)(=O)c2cc3c(=O)n4ccccc4nc3n(Cc3ccco3)c2=N)cc1C,n,n,n,n,70,n
Cc1onc(-c2ccccc2)c1C(=O)Nc1sc2c(c1C(N)=O)CCC2,n,n,n,n,61.5,n
CCCN1CCCc2cc(CN)ccc21,n,n,n,79.0,n,n
CCC(C(=O)N1CCC(N2CCCCC2)CC1)n1nc(C)c2sc3ccccc3c2c1=O (centres undefined),n,n,n,x,n,n
COc1cc(CNCCCN2CCOCC2)cc(Br)c1OCc1ccc(Cl)cc1,n,n,59,n,n,n
C/C(=N\NC(=O)C1CC1)c1ccc(N2CCOCC2)cc1,n,n,16.5,n,n,n
N#Cc1c(Sc2ncc(C(F)(F)F)cc2Cl)nsc1C/C=N\OCc1c(F)cccc1Cl,n,n,n,n,54,n
Cc1ccc(-n2c(N)c(C(=O)Nc3c(C)n(C)n(-c4ccccc4)c3=O)c3nc4ccccc4nc32)cc1C,72,n,n,n,n,n
O=C1CCCC2=C1Sc1ccc(Cl)cc1N2,n,n,n,54,n,n
Cc1ccc(/C=C/C(=O)N2CCc3ccccc32)o1,n,n,n,n,62.8,n
Cc1ccc(/C=C2\SC(=S)N(CCC(=O)NNS(=O)(=O)c3ccc(C)cc3)C2=O)cc1,n,n,20.6,n,n,n
COc1ccc(-n2c(SCC(=O)N3CCOCC3)nnc2C(C)N2CCCCC2)cc1 (centres undefined),n,n,n,n,n,n
Cc1ccccc1NC(=O)CSc1nnnn1C,n,n,n,n,n,n
N#Cc1ccc(CSc2nnc(NC(=O)c3ccc4ncsc4c3)s2)cc1,n,36.7,n,n,n,n
CC1=C(C(=O)OCC(C)C)[C@]23C(=O)c4ccccc4[C@@]2(O1)OC(N)=C3C#N,n,n,17,n,n,n
